{"source": "paper PMC5470083", "about": "(Molecular imaging, 2016)", "key": {"NFTs": {"target": "NFTs", "settings": "autoradiography on human AD brain tissue sections; ref [8],[11]; cited from earlier work"}, "tau (NFTs) [1]": {"target": "T1, tau (NFTs) (Homo sapiens, UniProt P10636)", "type": "binding", "settings": "1 µmol/L compound; tracer 7 nmol/L [18F]T808; human AD slices; n = 3"}, "tau (NFTs) [2]": {"target": "T1, tau (NFTs)", "type": "binding"}, "amyloid plaques": {"target": "amyloid plaques (Homo sapiens, UniProt P05067)", "sequence (P05067 672-711 limits assumed)": "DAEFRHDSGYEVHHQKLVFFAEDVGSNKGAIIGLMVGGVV", "type": "binding"}, "[3]": {"assay": "Perfused brain radiometabolite analysis", "type": "in vivo, mouse", "settings": "normal mice"}, "Aβ": {"target": "Aβ (Homo sapiens, UniProt P05067)", "sequence (P05067 672-711 limits assumed)": "as above", "assay": "In vitro autoradiography binding inhibition of [11C]PiB on human AD brain slices"}, "[4]": {"assay": "Plasma radiometabolite analysis", "type": "in vivo, mouse", "settings": "normal mice", "outline": "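NMRI mice under isoflurane (2.5% in O2) received about 3.7 MBq of 18F-labelled tracer via a lateral tail vein. They were decapitated at 2, 10, 30 or 60 min PI (n = 3/time point). EDTA blood was kept on ice and spun at 2330 ×g for 10 min. Plasma (0.5 mL) was spiked with 10 µg authentic unlabelled compound and run on C18 HPLC. Fractions were γ-counted for % intact tracer, reported as mean ± SD.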"}, "[5]": {"assay": "Biodistribution in normal NMRI mice", "type": "in vivo, mouse", "settings": "for %ID/g Blood / %ID/g Bone / %ID/g Brain / %ID/g Cerebellum / %ID/g Cerebrum / %ID/g Heart / %ID/g Kidneys / %ID/g Liver / %ID/g Lungs / %ID/g Muscle / %ID/g Pancreas / %ID/g Spleen: iv", "outline": "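Healthy male NMRI mice (30-40 g) under 2.5% isoflurane in O2 received about 0.9 MBq of 18F-labelled tracer by tail vein. They were decapitated at 2, 10, 30 and 60 min PI (n = 4/time point). Blood and organs were weighed and γ-counted. Blood, bone and muscle were taken as 7%, 12% and 40% of body mass. Blood clearance was calculated as the 2 min to 60 min activity ratio.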"}, "PHF tau": {"target": "PHF tau (Homo sapiens, UniProt P10636)", "sequence (P10636 623-695 limits assumed)": "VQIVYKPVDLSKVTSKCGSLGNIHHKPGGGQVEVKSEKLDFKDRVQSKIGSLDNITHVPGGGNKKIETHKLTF", "type": "binding"}, "[6]": {"settings": "read-out: % Block ± SD of tracer binding"}}, "note": "Read-outs that look alike come from different tables or passages of the source.", "data": [{"smiles": "[18F]c1ccc(-c2ccc3c(c2)[nH]c2ccncc23)cn1", "note": "[T807, 7-[6-[^18F]fluoropyridin-3-yl]-5H-pyrido-[4,3-b]indole]", "values": [{"measurement": "Kd", "setting": "NFTs", "result": 15, "unit": "nM"}, {"measurement": "fold higher binding affinity for NFTs over Aβ", "setting": "NFTs", "result": 25, "unit": "fold"}, {"measurement": "% Block ± SD of tracer binding", "setting": "tau (NFTs) [1]", "result": "94 ± 0.0", "unit": "%"}, {"measurement": "% Block ± SD of tracer binding", "setting": "tau (NFTs) [2]; 1 µmol/L compound, tracer 28 nmol/L [18F]T807, human AD slices, n = 3", "result": "88 ± 0.0", "unit": "%"}, {"measurement": "inhibition at 1 µM", "setting": "tau (NFTs) [2]; [6]", "result": 88, "unit": "%"}, {"measurement": "Ki", "setting": "amyloid plaques", "result": 247, "unit": "nM"}, {"measurement": "Mean % ± SD of intact tracer, perfused brain", "setting": "[3]; 10 min after injection, n = 3", "result": "100 ± 0", "unit": "%"}, {"measurement": "Mean % ± SD of intact tracer, perfused brain", "setting": "[3]; 10 min after injection, n = 3, listed as [^18F]T807", "result": "~100", "unit": "%"}, {"measurement": "Mean % ± SD of intact tracer, perfused brain", "setting": "[3]; 60 min after injection, n = 3", "result": "99 ± 1", "unit": "%"}, {"measurement": "Mean % ± SD of intact tracer, perfused brain", "setting": "[3]; 60 min after injection, n = 3, listed as [^18F]T807", "result": "~100", "unit": "%"}, {"measurement": "% Block ± SD of tracer binding", "setting": "Aβ; 1 µmol/L compound, tracer 13 nmol/L [11C]PiB, human AD slices, n = 3", "result": "11 ± 0.1", "unit": "%"}, {"measurement": "inhibition at 1 µM", "setting": "Aβ; [6]", "result": 11, "unit": "%"}, {"measurement": "inhibition at 1 µM", "setting": "Aβ; read-out: Inhibition of [11C]PiB binding, summary statements", "result": "< 17", "unit": "%"}, {"measurement": "Mean % ± SD of intact tracer, plasma", "setting": "[4]; 2 min after injection, n = 3", "result": "99 ± 1", "unit": "%"}, {"measurement": "Mean % ± SD of intact tracer, plasma", "setting": "[4]; 2 min after injection, n = 3, listed as [^18F]T807", "result": 99, "unit": "%"}, {"measurement": "Mean % ± SD of intact tracer, plasma", "setting": "[4]; 10 min after injection, n = 3", "result": "84 ± 5", "unit": "%"}, {"measurement": "Mean % ± SD of intact tracer, plasma", "setting": "[4]; 30 min after injection, n = 3", "result": "60 ± 14", "unit": "%"}, {"measurement": "Mean % ± SD of intact tracer, plasma", "setting": "[4]; 30 min after injection, n = 3, listed as [^18F]T807", "result": 60, "unit": "%"}, {"measurement": "Mean % ± SD of intact tracer, plasma", "setting": "[4]; 60 min after injection, n = 3", "result": "45 ± 4", "unit": "%"}, {"measurement": "%ID/g Blood", "setting": "[5]; blood, 2 min PI", "result": "1.5 ± 0.2", "unit": "%ID/g"}, {"measurement": "2/60 min activity ratio Blood (clearance from blood)", "setting": "[5]; blood, 2 min to 60 min activity ratio", "result": 2.5}, {"measurement": "%ID/g Blood", "setting": "[5]; blood, 10 min PI", "result": "0.7 ± 0.0", "unit": "%ID/g"}, {"measurement": "%ID/g Blood", "setting": "[5]; blood, 30 min PI", "result": "0.7 ± 0.1", "unit": "%ID/g"}, {"measurement": "%ID/g Blood", "setting": "[5]; blood, 60 min PI", "result": "0.6 ± 0.1", "unit": "%ID/g"}, {"measurement": "%ID/g Bone", "setting": "[5]; 2 min PI", "result": "0.1 ± 0.1", "unit": "%ID/g"}, {"measurement": "%ID/g Bone", "setting": "[5]; 10 min PI", "result": "1.4 ± 0.2", "unit": "%ID/g"}, {"measurement": "%ID/g Bone", "setting": "[5]; 60 min PI", "result": "0.1 ± 0.0", "unit": "%ID/g"}, {"measurement": "%ID/g Brain", "setting": "[5]; brain, 2 min PI", "result": "7.5 ± 1.1", "unit": "%ID/g"}, {"measurement": "2/60 min activity ratio Brain", "setting": "[5]; brain, 2 min to 60 min activity ratio", "result": 18.3}, {"measurement": "%ID/g Brain", "setting": "[5]; brain, 10 min PI", "result": "2.6 ± 0.5", "unit": "%ID/g"}, {"measurement": "%ID/g Brain", "setting": "[5]; brain, 30 min PI", "result": "0.8 ± 0.4", "unit": "%ID/g"}, {"measurement": "%ID/g Brain", "setting": "[5]; brain, 60 min PI", "result": "0.4 ± 0.2", "unit": "%ID/g"}, {"measurement": "%ID/g Cerebellum", "setting": "[5]; 2 min PI", "result": "8.5 ± 1.4", "unit": "%ID/g"}, {"measurement": "%ID/g Cerebellum", "setting": "[5]; 10 min PI", "result": "2.4 ± 0.5", "unit": "%ID/g"}, {"measurement": "%ID/g Cerebellum", "setting": "[5]; 30 min PI", "result": "0.8 ± 0.4", "unit": "%ID/g"}, {"measurement": "%ID/g Cerebellum", "setting": "[5]; 60 min PI", "result": "0.4 ± 0.2", "unit": "%ID/g"}, {"measurement": "%ID/g Cerebrum", "setting": "[5]; 2 min PI", "result": "7.2 ± 1.0", "unit": "%ID/g"}, {"measurement": "%ID/g Cerebrum", "setting": "[5]; 10 min PI", "result": "2.6 ± 0.5", "unit": "%ID/g"}, {"measurement": "%ID/g Cerebrum", "setting": "[5]; 30 min PI", "result": "0.8 ± 0.4", "unit": "%ID/g"}, {"measurement": "%ID/g Cerebrum", "setting": "[5]; 60 min PI", "result": "0.4 ± 0.2", "unit": "%ID/g"}, {"measurement": "%ID/g Heart", "setting": "[5]; 2 min PI", "result": "6.8 ± 0.9", "unit": "%ID/g"}, {"measurement": "%ID/g Heart", "setting": "[5]; 10 min PI", "result": "2.1 ± 0.3", "unit": "%ID/g"}, {"measurement": "%ID/g Heart", "setting": "[5]; 30 min PI", "result": "1.3 ± 0.3", "unit": "%ID/g"}, {"measurement": "%ID/g Heart", "setting": "[5]; 60 min PI", "result": "1.0 ± 0.1", "unit": "%ID/g"}, {"measurement": "%ID/g Kidneys", "setting": "[5]; 2 min PI", "result": "35.9 ± 6.2", "unit": "%ID/g"}, {"measurement": "%ID/g Kidneys", "setting": "[5]; 10 min PI", "result": "25.6 ± 3.0", "unit": "%ID/g"}, {"measurement": "%ID/g Kidneys", "setting": "[5]; 30 min PI", "result": "15.8 ± 5.0", "unit": "%ID/g"}, {"measurement": "%ID/g Kidneys", "setting": "[5]; 60 min PI", "result": "13.0 ± 2.6", "unit": "%ID/g"}, {"measurement": "%ID/g Liver", "setting": "[5]; 2 min PI", "result": "12.6 ± 2.4", "unit": "%ID/g"}, {"measurement": "%ID/g Liver", "setting": "[5]; 10 min PI", "result": "14.6 ± 1.0", "unit": "%ID/g"}, {"measurement": "%ID/g Liver", "setting": "[5]; 30 min PI", "result": "20.7 ± 1.8", "unit": "%ID/g"}, {"measurement": "%ID/g Liver", "setting": "[5]; 60 min PI", "result": "18.1 ± 2.2", "unit": "%ID/g"}, {"measurement": "%ID/g Lungs", "setting": "[5]; 2 min PI", "result": "25.1 ± 11.9", "unit": "%ID/g"}, {"measurement": "%ID/g Lungs", "setting": "[5]; 10 min PI", "result": "4.2 ± 1.8", "unit": "%ID/g"}, {"measurement": "%ID/g Lungs", "setting": "[5]; 30 min PI", "result": "3.9 ± 1.2", "unit": "%ID/g"}, {"measurement": "%ID/g Lungs", "setting": "[5]; 60 min PI", "result": "2.1 ± 0.7", "unit": "%ID/g"}, {"measurement": "%ID/g Muscle", "setting": "[5]; 2 min PI", "result": "3.0 ± 1.8", "unit": "%ID/g"}, {"measurement": "%ID/g Muscle", "setting": "[5]; 10 min PI", "result": "1.4 ± 0.3", "unit": "%ID/g"}, {"measurement": "%ID/g Muscle", "setting": "[5]; 30 min PI", "result": "0.6 ± 0.1", "unit": "%ID/g"}, {"measurement": "%ID/g Muscle", "setting": "[5]; 60 min PI", "result": "0.5 ± 0.1", "unit": "%ID/g"}, {"measurement": "%ID/g Pancreas", "setting": "[5]; 2 min PI", "result": "4.1 ± 2.2", "unit": "%ID/g"}, {"measurement": "%ID/g Pancreas", "setting": "[5]; 10 min PI", "result": "4.7 ± 0.7", "unit": "%ID/g"}, {"measurement": "%ID/g Pancreas", "setting": "[5]; 30 min PI", "result": "2.1 ± 0.8", "unit": "%ID/g"}, {"measurement": "%ID/g Pancreas", "setting": "[5]; 60 min PI", "result": "1.5 ± 0.6", "unit": "%ID/g"}, {"measurement": "%ID/g Spleen", "setting": "[5]; 2 min PI", "result": "15.7 ± 5.1", "unit": "%ID/g"}, {"measurement": "%ID/g Spleen", "setting": "[5]; 10 min PI", "result": "13.8 ± 12.5", "unit": "%ID/g"}, {"measurement": "%ID/g Spleen", "setting": "[5]; 30 min PI", "result": "3.8 ± 1.3", "unit": "%ID/g"}, {"measurement": "%ID/g Spleen", "setting": "[5]; 60 min PI", "result": "3.1 ± 1.7", "unit": "%ID/g"}, {"measurement": "Ki", "setting": "PHF tau", "result": 1.1, "unit": "nM"}]}]}
